Experimental data reported in ChEMBL document CHEMBL4007430, “Synthesis and Cytostatic and Antiviral Profiling of Thieno-Fused 7-Deazapurine Ribonucleosides” (J Med Chem, 2017).

Key:
Adenosine kinase [1] = biological target: T1, Adenosine kinase (Homo sapiens, UniProt P55263); experiment: Drug level in human BJ cells assessed as ADK-mediated compound formation treated with 4-(Methylsulfanyl)-8-(beta-D-ribofuranosyl)-8H-thieno[2',3':4,5]-pyrrolo[2,3-d]pyrimidine at 1 umol/L after 1 hr by UPLC-MS/MS analysis; format: ADME, cell-based
Adenosine kinase [2] = biological target: T1, Adenosine kinase; experiment: Drug level assessed as human ADK-mediated compound formation treated with 4-(Methylsulfanyl)-8-(beta-D-ribofuranosyl)-8H-thieno[2',3':4,5]-pyrrolo[2,3-d]pyrimidine at 50 uM after 30 mins by HPLC analysis; format: ADME; settings: 0.5 h
Adenosine kinase [3] = biological target: T1, Adenosine kinase; experiment: Drug level in human BJ cells assessed as ADK-mediated compound formation treated with 4-(Methylsulfanyl)-8-(beta-D-ribofuranosyl)-8H-thieno[2',3':4,5]-pyrrolo[2,3-d]pyrimidine at 10 umol/L after 1 hr by UPLC-MS/MS analysis; format: ADME, cell-based
Adenosine kinase [4] = biological target: T1, Adenosine kinase; experiment: Drug metabolism in human HCT116 cells assessed as ADK-mediated 4-(Methylsulfanyl)-8-(beta-D-ribofuranosyl)-8H-thieno[2, 3:4,5]-pyrrolo[2,3-d]pyrimidine-5-O-monophosphate Sodium Salt formation per 5 x10^5 cells at 10 umol/L after 1 hr by UPLC-MS/MS analysis; format: ADME, cell-based; settings: 10 µM
Adenosine kinase [5] = biological target: T1, Adenosine kinase; experiment: Drug level in human BJ cells assessed as ADK-mediated compound formation treated with 4-(Methylsulfanyl)-8-(beta-D-ribofuranosyl)-8H-thieno[2',3':4,5]-pyrrolo[2,3-d]pyrimidine at 10 umol/L after 3 hrs by UPLC-MS/MS analysis; format: ADME, cell-based
CCRF-CEM = experiment: Cytotoxicity against human CCRF-CEM cells assessed as cell growth inhibition after 72 hrs by MTS assay
Adenosine kinase [6] = biological target: T1, Adenosine kinase; experiment: Drug metabolism in human HCT116 cells assessed as ADK-mediated 4-(Methylsulfanyl)-8-(beta-D-ribofuranosyl)-8H-thieno[2, 3:4,5]-pyrrolo[2,3-d]pyrimidine-5-O-monophosphate Sodium Salt formation per 5 x10^5 cells at 1 umol/L after 1 hr by UPLC-MS/MS analysis; format: ADME, cell-based; settings: 1 µM
[7] = Cytotoxicity against human K562-TAX cells assessed as cell growth inhibition after 72 hrs by MTS assay; format: functional, cell-based
In short: (§1)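 Cells were exposed to compound for 3 days, then stained with MTS as a quantitative metabolic read-out. IC50 is the concentration that inhibits cell growth by 50%.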

Adenosine kinase [8] = biological target: T1, Adenosine kinase; experiment: Drug metabolism in human BJ cells assessed as ADK-mediated 4-(Methylsulfanyl)-8-(beta-D-ribofuranosyl)-8H-thieno[2, 3:4,5]-pyrrolo[2,3-d]pyrimidine-5-O-monophosphate Sodium Salt formation per 5 x10^5 cells at 10 umol/L after 3 hrs by UPLC-MS/MS analysis; format: ADME, cell-based; settings: 10 µM
Adenosine kinase [9] = biological target: T1, Adenosine kinase; experiment: Drug level in human HCT116 cells assessed as ADK-mediated compound formation treated with 4-(Methylsulfanyl)-8-(beta-D-ribofuranosyl)-8H-thieno[2',3':4,5]-pyrrolo[2,3-d]pyrimidine at 1 umol/L after 1 hr by UPLC-MS/MS analysis; format: ADME, cell-based
Adenosine kinase [10] = biological target: T1, Adenosine kinase; experiment: Drug metabolism in human BJ cells assessed as ADK-mediated 4-(Methylsulfanyl)-8-(beta-D-ribofuranosyl)-8H-thieno[2, 3:4,5]-pyrrolo[2,3-d]pyrimidine-5-O-monophosphate Sodium Salt formation per 5 x10^5 cells at 1 umol/L after 1 hr by UPLC-MS/MS analysis; format: ADME, cell-based; settings: 1 µM
MRC5 = experiment: Cytotoxicity against human MRC5 cells assessed as cell growth inhibition after 72 hrs by MTS assay; format: cell-based; settings: MRC5, 72 h; in short: as §1
Adenosine kinase [11] = biological target: T1, Adenosine kinase; experiment: Drug metabolism in human BJ cells assessed as ADK-mediated 4-(Methylsulfanyl)-8-(beta-D-ribofuranosyl)-8H-thieno[2, 3:4,5]-pyrrolo[2,3-d]pyrimidine-5-O-monophosphate Sodium Salt formation per 5 x10^5 cells at 1 umol/L after 3 hrs by UPLC-MS/MS analysis; format: ADME, cell-based; settings: 1 µM
HL-60 = experiment: Cytotoxicity against human HL60 cells assessed as reduction in cell viability after 72 hrs by XTT assay; format: functional, cell-based; settings: HL-60, 72 h
In short: (§2)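 Cells were incubated with compound for 3 days. Viability was then measured with the XTT tetrazolium assay.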

HCT-116 [12] = experiment: Cytotoxicity against p53 deficient human HCT116 cells assessed as cell growth inhibition after 72 hrs by MTS assay; format: functional, cell-based; settings: HCT-116, 72 h; in short: as §1
Adenosine kinase [13] = biological target: T1, Adenosine kinase; experiment: Drug metabolism in human BJ cells assessed as ADK-mediated 4-(Methylsulfanyl)-8-(beta-D-ribofuranosyl)-8H-thieno[2, 3:4,5]-pyrrolo[2,3-d]pyrimidine-5-O-monophosphate Sodium Salt formation per 5 x10^5 cells at 10 umol/L after 1 hr by UPLC-MS/MS analysis; format: ADME, cell-based; settings: 10 µM
U2OS = experiment: Cytotoxicity against human U2OS cells assessed as cell growth inhibition after 72 hrs by MTS assay; format: functional, cell-based
A549 = experiment: Cytotoxicity against human A549 cells assessed as cell growth inhibition after 72 hrs by MTS assay; format: functional, cell-based; settings: A549, 72 h; in short: as §1
Adenosine kinase [14] = biological target: T1, Adenosine kinase; experiment: Drug level in human HCT116 cells assessed as ADK-mediated compound formation treated with 4-(Methylsulfanyl)-8-(beta-D-ribofuranosyl)-8H-thieno[2',3':4,5]-pyrrolo[2,3-d]pyrimidine at 10 umol/L after 3 hrs by UPLC-MS/MS analysis; format: ADME, cell-based
Adenosine kinase [15] = biological target: T1, Adenosine kinase; experiment: Drug level in human BJ cells assessed as ADK-mediated compound formation treated with 4-(Methylsulfanyl)-8-(beta-D-ribofuranosyl)-8H-thieno[2',3':4,5]-pyrrolo[2,3-d]pyrimidine at 1 umol/L after 3 hrs by UPLC-MS/MS analysis; format: ADME, cell-based
HepG2 = experiment: Cytotoxicity against human HepG2 cells assessed as reduction in cell viability after 72 hrs by XTT assay; format: functional, cell-based; settings: HepG2, 72 h; in short: as §2
HCT-116 [16] = experiment: Cytotoxicity against human HCT116 cells assessed as cell growth inhibition after 72 hrs by MTS assay; format: functional, cell-based; settings: HCT-116, 72 h; in short: as §1
[17] = Cytotoxicity against mrp-1/mdr-1 overexpressing human CEM-DNR-bulk cells assessed as cell growth inhibition after 72 hrs by MTS assay; format: functional, cell-based
In short: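 Cells were exposed to compound for 3 days, then stained with MTS as a quantitative metabolic read-out.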

Adenosine kinase [18] = biological target: T1, Adenosine kinase; experiment: Drug level in human HCT116 cells assessed as ADK-mediated compound formation treated with 4-(Methylsulfanyl)-8-(beta-D-ribofuranosyl)-8H-thieno[2',3':4,5]-pyrrolo[2,3-d]pyrimidine at 10 umol/L after 1 hr by UPLC-MS/MS analysis; format: ADME, cell-based
Adenosine kinase [19] = biological target: T1, Adenosine kinase; experiment: Drug level in human HCT116 cells assessed as ADK-mediated compound formation treated with 4-(Methylsulfanyl)-8-(beta-D-ribofuranosyl)-8H-thieno[2',3':4,5]-pyrrolo[2,3-d]pyrimidine at 1 umol/L after 3 hrs by UPLC-MS/MS analysis; format: ADME, cell-based
Adenosine kinase [20] = biological target: T1, Adenosine kinase; experiment: Drug metabolism in human HCT116 cells assessed as ADK-mediated 4-(Methylsulfanyl)-8-(beta-D-ribofuranosyl)-8H-thieno[2, 3:4,5]-pyrrolo[2,3-d]pyrimidine-5-O-monophosphate Sodium Salt formation per 5 x10^5 cells at 10 umol/L after 3 hrs by UPLC-MS/MS analysis; format: ADME, cell-based; settings: 10 µM
BJ = experiment: Cytotoxicity against human BJ cells assessed as cell growth inhibition after 72 hrs by MTS assay; format: cell-based; in short: as §1
K562 = experiment: Cytotoxicity against human K562 cells assessed as cell growth inhibition after 72 hrs by MTS assay; format: functional, cell-based; settings: K562, 72 h; in short: as §1
HeLa S3 = experiment: Cytotoxicity against human HeLaS3 cells assessed as reduction in cell viability after 72 hrs by XTT assay; format: functional, cell-based; settings: HeLa S3, 72 h; in short: as §2
Adenosine kinase [21] = biological target: T1, Adenosine kinase; experiment: Drug metabolism in human HCT116 cells assessed as ADK-mediated 4-(Methylsulfanyl)-8-(beta-D-ribofuranosyl)-8H-thieno[2, 3:4,5]-pyrrolo[2,3-d]pyrimidine-5-O-monophosphate Sodium Salt formation per 5 x10^5 cells at 1 umol/L after 3 hrs by UPLC-MS/MS analysis; format: ADME, cell-based; settings: 1 µM

T1 sequence (P55263 whole entry): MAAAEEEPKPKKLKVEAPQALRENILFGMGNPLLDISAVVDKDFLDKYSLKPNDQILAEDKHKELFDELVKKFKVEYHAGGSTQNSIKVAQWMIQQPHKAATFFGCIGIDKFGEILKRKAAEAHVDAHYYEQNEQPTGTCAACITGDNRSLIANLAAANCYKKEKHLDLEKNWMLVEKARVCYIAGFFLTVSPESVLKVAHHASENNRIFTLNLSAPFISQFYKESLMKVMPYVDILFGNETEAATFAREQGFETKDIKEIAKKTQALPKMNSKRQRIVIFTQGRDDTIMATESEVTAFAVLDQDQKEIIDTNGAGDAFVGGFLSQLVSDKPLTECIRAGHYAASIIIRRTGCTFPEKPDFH

CSc1ncnc2c1c1sccc1n2[C@@H]1O[C@H](COP(=O)([O-])O)[C@@H](O)[C@H]1O.[Na+]
Drug metabolism (Adenosine kinase [1]): Metabolite_Detected
Drug metabolism (Adenosine kinase [2]): Metabolite_Detected
Drug metabolism (Adenosine kinase [3]): Metabolite_Detected
Drug metabolism (Adenosine kinase [4]): 6108.2 pmol
Drug metabolism (Adenosine kinase [5]): Metabolite_Detected
IC50 (CCRF-CEM): 200 nM
Drug metabolism (Adenosine kinase [6]): 4124 pmol
IC50 [7]: > 50000 nM
Drug metabolism (Adenosine kinase [8]): 65894.4 pmol
Drug metabolism (Adenosine kinase [9]): Metabolite_Detected
Drug metabolism (Adenosine kinase [10]): 19751.3 pmol
IC50 (MRC5): > 50000 nM
Drug metabolism (Adenosine kinase [11]): 27253.4 pmol
IC50 (HL-60): 340 nM
IC50 (HCT-116 [12]): 130 nM
Drug metabolism (Adenosine kinase [13]): 62703.9 pmol
IC50 (U2OS): 9890 nM
IC50 (A549): > 50000 nM
Drug metabolism (Adenosine kinase [14]): Metabolite_Detected
Drug metabolism (Adenosine kinase [15]): Metabolite_Detected
IC50 (HepG2): 540 nM
IC50 (HCT-116 [16]): 110 nM
IC50 [17]: 47600 nM
Drug metabolism (Adenosine kinase [18]): Metabolite_Detected
Drug metabolism (Adenosine kinase [19]): Metabolite_Detected
Drug metabolism (Adenosine kinase [20]): 15246.3 pmol
IC50 (BJ): 640 nM
IC50 (K562): 390 nM
IC50 (HeLa S3): 9610 nM
Drug metabolism (Adenosine kinase [21]): 5737.8 pmol
